Data on six compounds can be found in ChEMBL document CHEMBL4828711, “Development of a selective matrix metalloproteinase 13 (MMP-13) inhibitor for the treatment of Osteoarthritis” (Eur J Med Chem, 2021).

Active and inactive are the calls of the source. The rule behind the calls is not given here.

Data set [1] can be described thus: Stability in rat liver microsomes assessed as parent compound remaining at 1 uM measured after 60 mins in presence of NADPH by LC-MS/MS analysis. Format: ADME, Microsome. To be noted: read-out: Stability. In short, it runs like this: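 Compound at 1 μM was incubated with 0.3 mg/ml rat liver microsomes in 100 mM potassium phosphate pH 7.4 with 2 mM NADPH and 3 mM MgCl2, in duplicate at 37 °C for 60 min. A control without NADPH was run alongside. Samples at 0 and 60 min were quenched in cold acidified acetonitrile with internal standards, and percent parent remaining was measured by LC-MS/MS.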

For data set [2], the target named is Matrix metalloproteinase-9 (Homo sapiens, UniProt P14780). The experiment in a line: Inhibition of recombinant human MMP9 using QXL520-gamma-Abu-Pro-Cha-Abu-Smc-His-Ala-Dab(5-FAM)-Ala-Lys-NH2 as substrate measured every 5 mins for 2 hrs by FRET assay. The method in brief:
(§1)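 FRET assay with the catalytic domain of recombinant human MMP and a 5-FAM/QXL520 peptide substrate. Buffer was HEPES pH 7.5 with CaCl2, 0.01% Brij-35, 0.1 mg/ml BSA and 5% DMSO. Enzyme and compound were preincubated 10 min, then substrate was added. Fluorescence (ex 490/em 520 nm) was read every 5 min for 2 h at room temperature, and the initial linear slope was used. Curves had 12 doses, 3-fold dilutions from 100 μM, run in duplicate and averaged.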

The target of another data set is Stromelysin-2 (Homo sapiens, UniProt P09238). The experiment in a line: Inhibition of recombinant human MMP10 using QXL520-gamma-Abu-Pro-Cha-Abu-Smc-His-Ala-Dab(5-FAM)-Ala-Lys-NH2 as substrate measured every 5 mins for 2 hrs by FRET assay.
The next data set concerns the target T1, Interstitial collagenase (Homo sapiens, UniProt P03956).
T1 sequence (P03956 whole entry): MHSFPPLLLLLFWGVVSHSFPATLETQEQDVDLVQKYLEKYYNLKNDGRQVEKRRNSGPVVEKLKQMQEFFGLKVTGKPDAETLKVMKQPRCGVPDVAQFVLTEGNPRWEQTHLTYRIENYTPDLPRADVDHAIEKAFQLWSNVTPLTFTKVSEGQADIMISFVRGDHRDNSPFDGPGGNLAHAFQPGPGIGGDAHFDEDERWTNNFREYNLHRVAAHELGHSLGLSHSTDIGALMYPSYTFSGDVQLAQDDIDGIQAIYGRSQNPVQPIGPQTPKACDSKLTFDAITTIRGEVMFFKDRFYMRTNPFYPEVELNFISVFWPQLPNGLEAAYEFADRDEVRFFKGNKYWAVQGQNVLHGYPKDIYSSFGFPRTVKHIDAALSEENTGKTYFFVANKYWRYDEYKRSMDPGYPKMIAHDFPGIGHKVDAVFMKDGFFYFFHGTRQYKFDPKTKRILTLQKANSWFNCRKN
The experiment in a line: Inhibition of recombinant human MMP1 using QXL520-gamma-Abu-Pro-Cha-Abu-Smc-His-Ala-Dab(5-FAM)-Ala-Lys-NH2 as substrate measured every 5 mins for 2 hrs by FRET assay. The method in brief: as §1

The next data set has as its target T2, Matrilysin (Homo sapiens, UniProt P09237).
T2 sequence (P09237 whole entry): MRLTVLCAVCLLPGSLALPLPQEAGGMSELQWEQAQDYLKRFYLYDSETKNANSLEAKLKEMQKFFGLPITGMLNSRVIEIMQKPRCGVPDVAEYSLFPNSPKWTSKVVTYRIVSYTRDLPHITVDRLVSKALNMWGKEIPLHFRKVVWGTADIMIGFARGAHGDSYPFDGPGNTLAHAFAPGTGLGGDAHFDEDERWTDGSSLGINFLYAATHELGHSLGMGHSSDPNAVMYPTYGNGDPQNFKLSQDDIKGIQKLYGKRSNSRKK
Put plainly: Inhibition of recombinant human MMP7 using QXL520-gamma-Abu-Pro-Cha-Abu-Smc-His-Ala-Dab(5-FAM)-Ala-Lys-NH2 as substrate measured every 5 mins for 2 hrs by FRET assay. In short, it runs like this: as §1

The test system of data set [3] is Rattus norvegicus. The experiment in a line: Chondro-protective activity in MIA-induced Sprague-Dawley rat osteoarthritis model assessed as reduction in proteoglycan loss on MTP at 1 mg, ia administered once per week for 3 weeks starting from 5 days post MIA treatment and measured after 26 days post MIA injection. In kind it is functional. Also on record: scale not given: the % may be the effect or the level left. In short, it runs like this: (§2)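 Male Sprague-Dawley rats (175–200 g) received 2 mg MIA in 40 μl into the right knee. Saline suspensions were given intra-articularly on days 5, 12 and 19, with 8 rats per group and 5 naive rats. Right knees were taken on day 26, then formalin-fixed, decalcified, paraffin-sectioned and toluidine blue-stained. A veterinary pathologist scored cell loss (area without viable chondrocytes), proteoglycan loss (staining intensity), bone resorption and osteophytes. Statistics were ANOVA or Kruskal-Wallis with post-tests versus vehicle.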

In data set [4] the test system is Rattus norvegicus. Put plainly: Chondro-protective activity in MIA-induced Sprague-Dawley rat osteoarthritis model assessed as reduction in proteoglycan loss on LFC at 1 mg, ia administered once per week for 3 weeks starting from 5 days post MIA treatment and measured after 26 days post MIA injection. Format: functional. Also on record: scale not given: the % may be the effect or the level left. In short, it runs like this:
as §2

The target in a further data set is Neutrophil collagenase (Homo sapiens, UniProt P22894). The experiment in a line: Inhibition of recombinant human MMP8 using QXL520-gamma-Abu-Pro-Cha-Abu-Smc-His-Ala-Dab(5-FAM)-Ala-Lys-NH2 as substrate measured every 5 mins for 2 hrs by FRET assay. The method in brief: as §1
Data set [5] concerns Rattus norvegicus. Put plainly: Chondro-protective activity in MIA-induced Sprague-Dawley rat osteoarthritis model assessed as reduction in cell loss on lateral tibial plateau at 1 mg, ia administered once per week for 3 weeks starting from 5 days post MIA treatment and measured after 26 days post MIA injection. Format: functional. Also on record: scale not given: the % may be the effect or the level left. In short, it runs like this:
as §2

The target in data set [6] is T3, Collagenase 3 (Homo sapiens, UniProt P45452). Put plainly: Inhibition of recombinant human MMP13 using QXL520-gamma-Abu-Pro-Cha-Abu-Smc-His-Ala-Dab(5-FAM)-Ala-Lys-NH2 as substrate measured every 5 mins for 2 hrs by FRET assay. The method in brief:
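Catalytic domain of human recombinant MMP-13. Buffer: HEPES pH 7.5, CaCl2, 0.01% Brij-35, 0.1 mg/ml BSA and 5% DMSO. Compound was preincubated with enzyme for 10 min before substrate addition. Fluorescence (ex 490, em 520 nm) was read at room temperature. IC50 came from initial linear slopes over 12 doses, 3-fold dilutions from 100 μM, in duplicate, reported as the mean.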

Data set [7] addresses Macrophage metalloelastase (Homo sapiens, UniProt P39900). The experiment in a line: Inhibition of recombinant human MMP12 using QXL520-gamma-Abu-Pro-Cha-Abu-Smc-His-Ala-Dab(5-FAM)-Ala-Lys-NH2 as substrate measured every 5 mins for 2 hrs by FRET assay. The method in brief: as §1
The target of a further data set is Stromelysin-1 (Homo sapiens, UniProt P08254). The experiment in a line: Inhibition of recombinant human MMP3 using QXL520-gamma-Abu-Pro-Cha-Abu-Smc-His-Ala-Dab(5-FAM)-Ala-Lys-NH2 as substrate measured every 5 mins for 2 hrs by FRET assay. The method in brief:
as §1

Data set [8] deals with Rattus norvegicus. Put plainly: Chondro-protective activity in MIA-induced Sprague-Dawley rat osteoarthritis model assessed as reduction in proteoglycan loss on LTP at 1 mg, ia administered once per week for 3 weeks starting from 5 days post MIA treatment and measured after 26 days post MIA injection. Format: functional. Also on record: scale not given: the % may be the effect or the level left. The method in brief:
as §2

Data set [9] has as its target Matrix metalloproteinase-14 (Homo sapiens, UniProt P50281). The experiment in a line: Inhibition of recombinant human MMP14 using QXL520-gamma-Abu-Pro-Cha-Abu-Smc-His-Ala-Dab(5-FAM)-Ala-Lys-NH2 as substrate measured every 5 mins for 2 hrs by FRET assay. In short, it runs like this: as §1
The target of data set [10] is 72 kDa type IV collagenase (Homo sapiens, UniProt P08253). Put plainly: Inhibition of recombinant human MMP2 using QXL520-gamma-Abu-Pro-Cha-Abu-Smc-His-Ala-Dab(5-FAM)-Ala-Lys-NH2 as substrate measured every 5 mins for 2 hrs by FRET assay. The method in brief: as §1
Data set [11] concerns the target T3, Collagenase 3. The experiment in a line: Inhibition of MMP13 (unknown origin). In short, it runs like this: as §1
Data set [12] concerns Rattus norvegicus. The experiment in a line: Chondro-protective activity in MIA-induced Sprague-Dawley rat osteoarthritis model assessed as reduction of bone resorption in lateral femoral condyle at 0.06 mg, ia administered once per week for 3 weeks starting from 5 days post MIA treatment and measured after 26 days post MIA injection. In kind it is functional. Also on record: scale not given: the % may be the effect or the level left. In short, it runs like this:
as §2

Data set [13] has as its system Rattus norvegicus. The experiment in a line: Chondro-protective activity in MIA-induced Sprague-Dawley rat osteoarthritis model assessed as reduction of bone resorption in medial femoral condyle at 0.06 mg, ia administered once per week for 3 weeks starting from 5 days post MIA treatment and measured after 26 days post MIA injection. In kind it is functional. Also on record: scale not given: the % may be the effect or the level left. The method in brief:
as §2

For data set [14], the system named is Rattus norvegicus. The experiment in a line: Chondro-protective activity in MIA-induced Sprague-Dawley rat osteoarthritis model assessed as reduction of osteophyte score at 0.06 mg, ia administered once per week for 3 weeks starting from 5 days post MIA treatment and measured after 26 days post MIA injection. In kind it is functional. Also on record: scale not given: the % may be the effect or the level left. In short, it runs like this: as §2

The test system of data set [15] is Rattus norvegicus. Put plainly: Chondro-protective activity in MIA-induced Sprague-Dawley rat osteoarthritis model assessed as reduction of cell loss at 0.06 mg, ia administered once per week for 3 weeks starting from 5 days post MIA treatment and measured after 26 days post MIA injection. In kind it is functional, organism-based. The method in brief: as §2
Data set [16] relates to Rattus norvegicus. The experiment in a line: Chondro-protective activity in MIA-induced Sprague-Dawley rat osteoarthritis model assessed as reduction of bone resorption in tibia at 0.06 mg, ia administered once per week for 3 weeks starting from 5 days post MIA treatment and measured after 26 days post MIA injection. In kind it is functional. Also on record: scale not given: the % may be the effect or the level left. In short, it runs like this:
as §2

Data set [17] in a line: Stability in rat liver microsomes. Format: ADME, Microsome. In short, it runs like this: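 Rat liver microsomes at 0.3 mg/ml protein with 1 μM compound, in 100 mM potassium phosphate pH 7.4, 2 mM NADPH, 3 mM MgCl2. Incubated in duplicate for 60 min at 37 °C with shaking, with a duplicate NADPH-free control. Sampled at T=0 and 60 min into cold acidified acetonitrile with internal standards. Percent parent remaining measured by LC-MS/MS (ESI, MRM).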

Sequence of Matrix metalloproteinase-9 (P14780 whole entry, the tested form may be a part): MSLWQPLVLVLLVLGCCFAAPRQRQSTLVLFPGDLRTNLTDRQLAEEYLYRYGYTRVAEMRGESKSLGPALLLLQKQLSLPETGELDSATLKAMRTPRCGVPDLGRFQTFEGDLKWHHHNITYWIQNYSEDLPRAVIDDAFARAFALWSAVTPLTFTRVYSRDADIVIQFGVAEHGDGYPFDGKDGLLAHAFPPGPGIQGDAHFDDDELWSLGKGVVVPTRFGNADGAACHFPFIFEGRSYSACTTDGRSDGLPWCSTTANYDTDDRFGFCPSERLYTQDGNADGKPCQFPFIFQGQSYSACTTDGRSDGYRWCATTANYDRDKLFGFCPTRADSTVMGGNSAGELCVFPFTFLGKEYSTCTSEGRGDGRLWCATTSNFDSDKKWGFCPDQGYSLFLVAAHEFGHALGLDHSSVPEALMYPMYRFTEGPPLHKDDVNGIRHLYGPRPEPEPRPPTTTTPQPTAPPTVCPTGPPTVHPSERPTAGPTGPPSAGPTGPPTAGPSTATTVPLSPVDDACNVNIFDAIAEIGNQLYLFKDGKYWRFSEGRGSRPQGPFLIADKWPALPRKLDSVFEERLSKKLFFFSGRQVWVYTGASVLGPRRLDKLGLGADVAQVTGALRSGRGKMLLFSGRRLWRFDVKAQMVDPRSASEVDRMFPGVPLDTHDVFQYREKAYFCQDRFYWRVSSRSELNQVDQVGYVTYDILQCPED
Sequence of Macrophage metalloelastase (P39900 whole entry): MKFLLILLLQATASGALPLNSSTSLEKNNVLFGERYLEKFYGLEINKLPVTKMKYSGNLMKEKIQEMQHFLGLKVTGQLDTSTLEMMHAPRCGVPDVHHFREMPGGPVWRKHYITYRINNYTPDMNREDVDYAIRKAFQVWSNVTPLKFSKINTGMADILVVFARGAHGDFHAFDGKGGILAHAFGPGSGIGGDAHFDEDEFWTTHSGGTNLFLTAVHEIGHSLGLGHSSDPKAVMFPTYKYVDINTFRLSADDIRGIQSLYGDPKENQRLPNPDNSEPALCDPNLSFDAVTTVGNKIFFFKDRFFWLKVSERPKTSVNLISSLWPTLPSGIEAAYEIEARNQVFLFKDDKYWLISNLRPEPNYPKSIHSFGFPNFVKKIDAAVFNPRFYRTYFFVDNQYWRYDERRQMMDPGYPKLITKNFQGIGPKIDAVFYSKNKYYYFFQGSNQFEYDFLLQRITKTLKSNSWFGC
Sequence of Stromelysin-1 (P08254 whole entry): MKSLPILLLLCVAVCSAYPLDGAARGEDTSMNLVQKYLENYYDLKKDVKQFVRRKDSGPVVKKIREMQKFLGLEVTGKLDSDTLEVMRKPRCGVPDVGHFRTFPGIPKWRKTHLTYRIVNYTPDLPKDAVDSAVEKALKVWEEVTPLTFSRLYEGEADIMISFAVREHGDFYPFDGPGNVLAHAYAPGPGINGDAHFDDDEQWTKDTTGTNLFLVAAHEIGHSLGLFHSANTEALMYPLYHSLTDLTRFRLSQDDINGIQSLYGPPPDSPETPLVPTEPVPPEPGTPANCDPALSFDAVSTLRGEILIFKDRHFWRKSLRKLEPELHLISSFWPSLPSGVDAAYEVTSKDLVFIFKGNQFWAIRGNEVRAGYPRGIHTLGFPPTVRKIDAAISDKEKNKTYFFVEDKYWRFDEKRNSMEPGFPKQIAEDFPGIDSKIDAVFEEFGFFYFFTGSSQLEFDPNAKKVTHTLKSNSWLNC
Sequence of Neutrophil collagenase (P22894 whole entry): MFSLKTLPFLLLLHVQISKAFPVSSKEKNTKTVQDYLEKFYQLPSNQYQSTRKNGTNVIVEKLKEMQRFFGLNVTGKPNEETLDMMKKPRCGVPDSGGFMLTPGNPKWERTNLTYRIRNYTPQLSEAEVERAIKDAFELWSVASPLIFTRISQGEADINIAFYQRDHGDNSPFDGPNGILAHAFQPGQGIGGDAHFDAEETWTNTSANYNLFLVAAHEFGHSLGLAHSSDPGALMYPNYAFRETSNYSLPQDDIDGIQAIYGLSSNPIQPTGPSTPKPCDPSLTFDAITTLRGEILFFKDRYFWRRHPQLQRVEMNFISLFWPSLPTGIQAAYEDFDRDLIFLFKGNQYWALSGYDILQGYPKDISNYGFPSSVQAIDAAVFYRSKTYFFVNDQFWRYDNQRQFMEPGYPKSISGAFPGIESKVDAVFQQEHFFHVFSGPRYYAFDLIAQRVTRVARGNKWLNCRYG
Sequence of Stromelysin-2 (P09238 whole entry): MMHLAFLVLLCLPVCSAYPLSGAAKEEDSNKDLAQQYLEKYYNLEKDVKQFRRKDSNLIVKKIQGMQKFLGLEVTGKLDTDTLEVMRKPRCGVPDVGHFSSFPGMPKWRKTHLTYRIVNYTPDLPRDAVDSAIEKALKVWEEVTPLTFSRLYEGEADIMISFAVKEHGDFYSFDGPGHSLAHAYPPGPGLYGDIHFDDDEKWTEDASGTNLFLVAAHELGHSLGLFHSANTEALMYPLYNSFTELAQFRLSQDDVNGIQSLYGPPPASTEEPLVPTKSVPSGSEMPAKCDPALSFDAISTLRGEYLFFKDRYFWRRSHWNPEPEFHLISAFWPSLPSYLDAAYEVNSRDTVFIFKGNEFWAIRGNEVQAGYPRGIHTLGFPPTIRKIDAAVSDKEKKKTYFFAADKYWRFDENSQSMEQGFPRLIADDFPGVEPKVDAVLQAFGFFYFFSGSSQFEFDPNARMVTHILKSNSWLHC
Sequence of 72 kDa type IV collagenase (P08253 whole entry): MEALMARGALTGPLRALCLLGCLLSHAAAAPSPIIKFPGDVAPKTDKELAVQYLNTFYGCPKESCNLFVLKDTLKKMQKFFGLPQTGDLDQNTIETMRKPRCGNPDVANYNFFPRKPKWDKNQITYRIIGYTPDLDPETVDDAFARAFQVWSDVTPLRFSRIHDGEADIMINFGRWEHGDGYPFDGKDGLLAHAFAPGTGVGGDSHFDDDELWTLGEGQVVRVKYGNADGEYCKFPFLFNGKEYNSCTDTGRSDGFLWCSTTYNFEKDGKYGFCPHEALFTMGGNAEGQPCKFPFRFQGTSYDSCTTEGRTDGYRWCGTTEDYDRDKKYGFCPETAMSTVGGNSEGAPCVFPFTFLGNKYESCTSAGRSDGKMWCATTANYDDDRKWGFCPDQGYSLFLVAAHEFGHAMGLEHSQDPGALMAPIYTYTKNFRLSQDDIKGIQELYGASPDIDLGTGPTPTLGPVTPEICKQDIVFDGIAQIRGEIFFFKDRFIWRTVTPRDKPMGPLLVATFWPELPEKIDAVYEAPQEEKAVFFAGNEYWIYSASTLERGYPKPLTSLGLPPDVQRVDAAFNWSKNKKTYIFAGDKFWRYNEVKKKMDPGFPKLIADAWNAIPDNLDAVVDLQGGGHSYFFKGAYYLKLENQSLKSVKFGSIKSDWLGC

With `Cc1cc(CNC(=O)c2cc(C(=O)NCc3ccc(C(=O)O)cc3)ncn2)ccc1F`, the remaining at 1 h, 1 µM in [1] worked out at 90%.

As for `[2H]C([2H])(NC(=O)c1cc(C(=O)NCc2ccc(F)c(C)c2)ncn1)c1ccc(C(=O)O)cc1`, the IC50 in data set [2] is 74 µM; at Stromelysin-2, 1 µM; at Interstitial collagenase, greater than 100 µM; on Matrilysin, greater than 100 µM; on Neutrophil collagenase it was 98 µM; at Collagenase 3 [6], 0.0048 µM. The IC50 (in data set [7]; on Stromelysin-1; in [9]; in data set [10]) was greater than 100 µM each time. Further, the Activity is 15% in the data set with Rattus norvegicus [3], 15% with Rattus norvegicus [4], 8% in the data set with Rattus norvegicus [5] and 15% in the data set on Rattus norvegicus [8]. Also, in data set [1], the remaining at 1 h, 1 µM was 99%.

`C[C@@H](NC(=O)c1cc(C(=O)NCc2ccc(-c3nnn[nH]3)cc2)ncn1)c1ccccc1`: at Collagenase 3 [11], the IC50 is greater than 0.1 µM.

For the compound `C[C@]12C=CC(=O)C=C1CC[C@H]1[C@@H]3C[C@@H](O)[C@](O)(C(=O)CO)[C@@]3(C)C[C@H](O)[C@@]12F` [TRIAMCINOLONE], the Activity in the data set with Rattus norvegicus [12] stood at 49%; in the data set on Rattus norvegicus [13], 49%; with Rattus norvegicus [14], 40%; in the data set on Rattus norvegicus [16], 34%. Moreover, the outcome with Rattus norvegicus [15] was inactive.

In the case of `C[C@H](NC(=O)c1cc(C(=O)NCc2ccc(-c3nnn[nH]3)cc2)ncn1)c1ccccc1`, the IC50 against Collagenase 3 [11] is less than 0.01 µM.

As to `Cc1cc(CNC(=O)c2cc(C(=O)NCc3ccc(F)c(C)c3)ncn2)ccc1F`, the Stability in data set [17] is reported as 0.6%.
